Reference: paper PMC8273888 (Journal of Medicinal Chemistry, 2021)
Where two headings read alike, the source gives them in different places.

Legend:
[1] = target: VIM-2 (Escherichia coli, UniProt Q5U7L7); settings: cited from earlier work
[2] = test system: IMP family; settings: cited from earlier work
[3] = test system: K. pneumoniae (IMP-28); assay: Synergy assay: MIC of meropenem in combination with test compound; type: cell-based
[4] = target: T1, IMP-1 (Serratia marcescens, UniProt P52699); assay: Enzyme inhibition assay with nitrocefin as chromogenic substrate; type: biochemical; settings: for decrease of activity against IMP-1 relative to 8: from IC50 data of Table 2
T1 sequence (P52699 19-246, looked up, species assumed): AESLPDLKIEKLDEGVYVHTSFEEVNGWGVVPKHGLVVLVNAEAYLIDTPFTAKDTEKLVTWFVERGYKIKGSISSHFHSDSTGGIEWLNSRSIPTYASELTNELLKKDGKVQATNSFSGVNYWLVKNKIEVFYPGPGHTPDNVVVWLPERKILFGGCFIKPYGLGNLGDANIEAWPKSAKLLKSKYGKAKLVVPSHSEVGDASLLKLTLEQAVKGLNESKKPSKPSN

[5] = target: IMP-28 (Klebsiella oxytoca, UniProt G4WB26); assay: as above; type: biochemical; settings: for decrease of activity against IMP-28 relative to 8: from IC50 data of Table 2
Chain of IMP-28 (G4WB26 20-246): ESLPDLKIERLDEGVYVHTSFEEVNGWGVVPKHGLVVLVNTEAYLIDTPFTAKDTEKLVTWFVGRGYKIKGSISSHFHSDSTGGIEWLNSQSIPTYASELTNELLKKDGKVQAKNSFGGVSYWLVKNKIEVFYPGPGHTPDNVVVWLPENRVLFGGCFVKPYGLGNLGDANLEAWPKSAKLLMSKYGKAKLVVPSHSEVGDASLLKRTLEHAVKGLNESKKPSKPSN

[6] = test system: E. cloacae (IMP-1); assay: Synergy assay: MIC of meropenem in combination with test compound; type: cell-based
[7] = test system: E. coli (VIM-2); assay: as above; type: cell-based
[8] = test system: E. coli (NDM-1); assay: as above; type: cell-based
[9] = target: T2, NDM-1 (Klebsiella pneumoniae, UniProt C7C422); assay: Enzyme inhibition assay with nitrocefin as chromogenic substrate; type: biochemical
T2 sequence (C7C422 29-270, looked up, species assumed): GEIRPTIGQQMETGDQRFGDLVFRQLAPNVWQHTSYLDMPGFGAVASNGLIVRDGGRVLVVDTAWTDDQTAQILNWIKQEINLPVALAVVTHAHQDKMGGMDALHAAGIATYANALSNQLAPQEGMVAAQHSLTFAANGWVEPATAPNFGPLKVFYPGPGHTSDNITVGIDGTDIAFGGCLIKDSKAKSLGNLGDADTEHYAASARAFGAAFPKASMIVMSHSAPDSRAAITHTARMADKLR
Method in brief: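 Recombinant NDM-1 (6 nM) in 50 mM HEPES pH 7.2 with 1 μM ZnSO₄ and 0.01% Triton X-100 was preincubated with a range of test compound concentrations for 15–60 min at 25 °C. Nitrocefin (10 μM, ∼2 × K_M) was then added and A492 was read at once over 30 cycles. For time 0, enzyme was added last. IC50 came from initial velocities, in three independent replicates.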

[10] = target: T2, NDM-1; settings: read-out: IC50 NDM-1; cited from earlier work
[11] = target: T1, IMP-1; settings: cited from earlier work
[12] = test system: VIM-1; settings: cited from earlier work
[13] = test compound 0 μg/mL (meropenem alone, baseline)
[14] = mean ± SD, nitrocefin substrate

What does the source list for NCCN[C@H]1CC[C@H](CC(=O)N[C@H]2Cc3cccc(C(=O)O)c3OB2O)CC1 [taniborbactam]?
IC50 VIM-2 [1]: sub-micromolar; inhibition of the IMP family [2]: weak inhibition

Which results are given for O=C(Cc1ccccc1)N[C@@H]1C(=O)N2C(C(=O)O)=C(CS[C@H](Cc3ccccc3)C(=O)O)CS[C@H]12 [Compound 9]?
Fold reduction of MIC (meropenem) ([3]; test compound 32 μg/mL): ≥ 64 fold; Fold reduction of MIC (meropenem) ([3]; test compound 64 μg/mL): ≥ 64 fold; Fold reduction of MIC (meropenem) ([3]; test compound 128 μg/mL): ≥ 64 fold; potency relative to diastereomer 10 against IMP-1 ([4]; more potent than 10): ca. 10 fold; potency relative to diastereomer 10 against IMP-28 ([5]; more potent than 10): ~30 fold

With O=C(Cc1ccccc1)N[C@@H]1C(=O)N2C(C(=O)O)=C(CS[C@@H](Cc3ccccc3)C(=O)O)CS[C@H]12 [Compound 10] as the compound, how does the “Fold reduction of MIC (meropenem)” value ([6]; test compound 128 μg/mL) read?
The value was 4 (4) fold.

What about the “meropenem MIC” value ([6]; test compound 128 μg/mL) of the same compound?
The value was 4 (4) μg/mL.

For CC1=C(C(=O)O)N2C(=O)[C@@H](NC(=O)Cc3ccccc3)[C@H]2SC1 [Compound 15], which “Fold reduction of MIC (meropenem)” value ([7]; test compound 32 μg/mL) is on record?
Its value is 2 (2) fold.

What about the “meropenem MIC” value ([7]; test compound 32 μg/mL) of the same compound?
Its value is 2 (2) μg/mL.

And the “Fold reduction of MIC (meropenem)” value ([7]; test compound 64 μg/mL)?
Its value is 2 (2) fold.

And the “meropenem MIC” value ([7]; test compound 64 μg/mL)?
The value was 2 (2) μg/mL.

What about the “meropenem MIC” value [8, 13] of the same compound?
Its value is 32 µg/mL.

What about the IC50 [4] of the same compound?
The IC50 was > 100 µM.

And the “decrease of activity against IMP-1 relative to 8” value [4]?
The value was “ca. 100 fold”.

And the “decrease of activity against IMP-28 relative to 8” value [5]?
Its value is “ca. 100 fold”.

What about the IC50 [9] of the same compound?
The IC50 was > 100 µM.

Which results are given for O=C(O)CSCC1=C(C(=O)O)N2C(=O)[C@@H](NC(=O)Cc3ccccc3)[C@H]2SC1 [Compound 13]?
Fold reduction of MIC (meropenem) ([6]; test compound 128 μg/mL): 4 (4) fold; meropenem MIC ([6]; test compound 128 μg/mL): 4 (4) μg/mL; Fold reduction of MIC (meropenem) ([7]; test compound 32 μg/mL): 2 (2) fold; meropenem MIC ([7]; test compound 32 μg/mL): 2 (2) μg/mL; Fold reduction of MIC (meropenem) ([7]; test compound 64 μg/mL): 2 (2) fold; meropenem MIC ([7]; test compound 64 μg/mL): 2 (2) μg/mL; meropenem MIC [8, 13]: 32 µg/mL; IC50 [4]: > 100 µM; decrease of activity against IMP-1 relative to 8 [4]: ca. 100 fold; decrease of activity against IMP-28 relative to 8 [5]: ca. 100 fold

What does the source list for O=C(Cc1ccccc1)N[C@H](C(=O)O)[C@@H]1N=C(C(=O)O)C(CSC(C(=O)O)c2ccccc2)CS1 (stereo partly drawn) [Compound 8H]?
IC50 IMP-1 [4, 14]: sub-micromolar; IC50 IMP-28 [5, 14]: sub-micromolar

Which results are given for O=C(Cc1ccccc1)N[C@@H]1C(=O)N2C(C(=O)O)=C(CSCc3ccccc3)CS[C@H]12 [Compound 11]?
meropenem MIC [6, 13]: 32 µg/mL; Fold reduction of MIC (meropenem) ([7]; test compound 32 μg/mL): 2 (2) fold; meropenem MIC ([7]; test compound 32 μg/mL): 2 (2) μg/mL; Fold reduction of MIC (meropenem) ([7]; test compound 64 μg/mL): 2 (2) fold; meropenem MIC ([7]; test compound 64 μg/mL): 2 (2) μg/mL; meropenem MIC [8, 13]: 32 µg/mL; decrease of activity against IMP-1 relative to 8 [4]: ca. 100 fold; decrease of activity against IMP-28 relative to 8 [5]: ca. 100 fold; IC50 [9]: > 100 µM

Which results are given for O=C(O)c1ncsc1NS(=O)(=O)c1cccnc1 [ANT431]?
IC50 [10]: 2.67 µM; inhibitory activity against IMP-1 [11]: remain resistant; inhibitory activity against VIM-1 [12]: remain resistant

For O=C(Cc1ccccc1)N[C@@H]1C(=O)N2C(C(=O)O)=C(CSC(C(=O)O)c3ccccc3)CS[C@H]12 (stereo partly drawn) [Compound 8], which “Fold reduction of MIC (meropenem)” value ([3]; test compound 32 μg/mL) is on record?
Its value is ≥ 64 fold.

And the “Fold reduction of MIC (meropenem)” value ([3]; test compound 64 μg/mL)?
The value was ≥ 64 fold.

What about the “Fold reduction of MIC (meropenem)” value ([3]; test compound 128 μg/mL) of the same compound?
The value was ≥ 64 fold.

With O=C(Cc1ccccc1)N[C@@H]1C(=O)N2C(C(=O)O)=C(CSCCc3ccccc3)CS[C@H]12 [Compound 12] as the compound, how does the “meropenem MIC” value [8, 13] read?
The value was 64 µg/mL.

What about the IC50 [9] of the same compound?
Its IC50 is > 100 µM.

For O=C(O)c1cccc(C(=O)O)n1 [DPA, Dipicolinic acid, reference compound], which “meropenem MIC” value ([3]; test compound 64 μg/mL) is on record?
Its value is ≤ 0.031 µg/mL.

And the “meropenem MIC” value ([3]; test compound 128 μg/mL)?
The value was ≤ 0.031 µg/mL.

What about the “meropenem MIC” value [7, 13] of the same compound?
Its value is 4 µg/mL.

What about the “meropenem MIC” value ([7]; test compound 32 μg/mL) of the same compound?
Its value is ≤ 0.063 µg/mL.

And the “meropenem MIC” value ([7]; test compound 64 μg/mL)?
The value was ≤ 0.063 µg/mL.

What about the “meropenem MIC” value ([7]; test compound 128 μg/mL) of the same compound?
Its value is ≤ 0.063 µg/mL.

What about the “meropenem MIC” value ([8]; test compound 128 μg/mL) of the same compound?
Its value is ≤ 0.5 µg/mL.

For O=C(Cc1ccccc1)N[C@@H]1C(=O)N2C(C(=O)O)=C(CSCC(=O)c3ccccc3)CS[C@H]12 [Compound 6], which “Fold reduction of MIC (meropenem)” value ([6]; test compound 128 μg/mL) is on record?
The value was 4 (4) fold.

And the “meropenem MIC” value ([6]; test compound 128 μg/mL)?
The value was 4 (4) μg/mL.

And the “meropenem MIC” value [8, 13]?
Its value is 32 µg/mL.
